Assay results published in ChEMBL document CHEMBL3232850, “Anti-inflammatory labdane diterpenoids from Lagopsis supina” (J Nat Prod, 2014).

Legend:
[1] = Antiinflammatory activity in […] BV2 cells assessed as inhibition of LPS-induced nitric oxide production by Griess assay; type: functional, cell-based; conditions: BV-2
How it was run: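 BV-2 microglial cells were stimulated with lipopolysaccharide, and NO production was measured by the Griess assay. Inhibition is reported as IC50 values in μM.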

[2] = Cytotoxicity against […] LPS-treated BV2 cells assessed as cell viability up to 80 uM after 24 hrs by MTT assay; type: cell-based; conditions: bv-2, 24 h
[3] = Antiinflammatory activity in […] BV2 cells assessed as inhibition of LPS-induced nitric oxide production at 80 uM by Griess assay; type: functional; conditions: Mus musculus, BV-2

Row | Compound | IC50 [1] | Activity [2] | inhibition at 80 µM [3]
1 | C[C@@H]1C(=O)C=C2C(C)(C)CCC[C@]2(C)[C@@]1(O)CCc1ccoc1 | 14.9 µM | Non-toxic | 
2 | CC(=O)O[C@@H]1[C@H](O)[C@@H](C)[C@]2(CC[C@]3(CO[C@H](O)C3)O2)[C@@]2(C)CCCC(C)(C)[C@H]12 |  |  | < 50%
3 | COC1C=C(CC[C@@]2(O)[C@H](C)[C@@H](O)[C@@H](OC(C)=O)[C@H]3C(C)(C)CCC[C@@]32C)C(=O)O1 (stereo not given in full) | 16.2 µM | Non-toxic | 
4 | CC1(C)CCC[C@@]2(C)C1=CC(=O)[C@](C)(O)[C@]2(O)CCc1ccoc1 |  |  | < 50%
5 | CCC(=O)C(OC(C)=O)[C@H]1C(C)(C)CCC[C@]1(C)C(=O)CCC1=CCOC1=O (stereo not given in full) | 34.9 µM | Non-toxic | 
6 | CCC(=O)C(OC(C)=O)[C@H]1C(C)(C)CCC[C@]1(C)C(=O)CCc1ccoc1 (stereo not given in full) |  |  | < 50%
7 | CC(=O)O[C@@H]1[C@H](O)[C@@H](C)[C@]2(CC[C@@]3(CO[C@H](O)C3)O2)[C@@]2(C)CCCC(C)(C)[C@H]12 |  |  | < 50%
8 | CC(=O)O[C@@H]1[C@H](O)[C@@H](C)[C@]2(CC[C@@]3(CO[C@@H](O)C3)O2)[C@@]2(C)CCCC(C)(C)[C@H]12 |  |  | < 50%
9 | C[C@@H]1[C@@H](O)[C@@H](O)[C@H]2C(C)(C)CCC[C@]2(C)[C@@]1(O)CCc1ccoc1 |  |  | < 50%
10 | O=c1c(O)c(-c2ccc(O)c(O)c2)oc2cc(O)cc(O)c12 [QUERCETIN] | 10 µM |  | 
11 | CC(=O)O[C@@H]1[C@H](OC(C)=O)[C@@H](C)[C@](O)(CCc2ccoc2)[C@@]2(C)CCCC(C)(C)[C@H]12 |  |  | < 50%
12 | CC(=O)O[C@@H]1[C@H](O)[C@@H](C)[C@]2(CC[C@]3(CO[C@@H](O)C3)O2)[C@@]2(C)CCCC(C)(C)[C@H]12 |  |  | < 50%
13 | CC1=C(CCc2ccoc2)[C@@]2(C)CCCC(C)(C)C2=CC1=O | 34 µM | Non-toxic | 
14 | C[C@@H]1[C@@H](O)C(=O)[C@H]2C(C)(C)CCC[C@]2(C)[C@@]1(O)CCc1ccoc1 |  |  | < 50%
15 | CC(=O)O[C@@H]1[C@H](O)[C@@H](C)[C@](O)(CCc2ccoc2)[C@@]2(C)CCCC(C)(C)[C@H]12 |  |  | < 50%
16 | CC(=O)O[C@H]1[C@@H](O)[C@H]2C(C)(C)CCC[C@]2(C)[C@@](O)(CCc2ccoc2)[C@@H]1C |  |  | < 50%
